Key:
[1] = test system: CCRF-CEM; assay: Antiproliferative activity against human CEM cells after 48 hrs by Coulter counting analysis; assay type: cell-based
[2] = test system: FM3A; assay: Antiproliferative activity against mouse FM3A cells after 48 hrs by Coulter counting analysis; assay type: functional, cell-based
[3] = test system: HeLa; assay: Antiproliferative activity against human HeLa cells after 48 hrs by Coulter counting analysis; assay type: functional, cell-based
[4] = test system: MOLT-4; assay: Antiproliferative activity against human MOLT4 cells after 48 hrs by Coulter counting analysis; assay type: functional, cell-based; details: MOLT-4, 48 h
[5] = test system: L1210; assay: Antiproliferative activity against mouse L1210 cells after 48 hrs by Coulter counting analysis; assay type: functional, cell-based; details: L1210, 48 h
[6] = Inhibition of bovine brain tubulin polymerization; design: species or system Bos taurus
[7] = species on record: Bos taurus; assay: Displacement of [3H]colchicine from bovine brain tubulin at 50 uM
[8] = test system: K562; assay: Cell cycle arrest in human K562 cells assessed as accumulation at subG1 phase at IC75 after 72 hrs using propidium iodide staining by flow cytometry; assay type: functional
Procedure, shortened: (§1)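 K562 cells were cultured 72 h with or without compound, then stained with propidium iodide and analysed by flow cytometry. The proportions of cells in sub-G1, G0–G1, S and G2-M were read from DNA histograms and compared with untreated controls.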

[9] = test system: K562; assay: Cell cycle arrest in human K562 cells assessed as accumulation at G0-G1 phase at IC75 after 72 hrs using propidium iodide staining by flow cytometry; assay type: functional; procedure, shortened: as §1
[10] = test system: K562; assay: Cell cycle arrest in human K562 cells assessed as accumulation at S phase at IC75 after 72 hrs using propidium iodide staining by flow cytometry; assay type: functional; procedure, shortened: as §1
[11] = Solubility of the compound; assay type: physicochemical
[12] = test system: K562; assay: Antiproliferative activity against human K562 cells after 48 hrs by Coulter counting analysis; assay type: functional, cell-based; details: K562, 48 h
[13] = test system: K562; assay: Cell cycle arrest in human K562 cells assessed as accumulation at G2-M phase at IC75 after 72 hrs using propidium iodide staining by flow cytometry; assay type: functional; procedure, shortened: as §1

Row | Structure (SMILES) | IC50 [1] [µM] | IC50 [2] [µM] | IC50 [3] [µM] | IC50 [4] [µM] | IC50 [5] [µM] | IC50 [6] [µM] | inhibition [7] [%] | Activity [8] [%] | Activity [9] [%] | Activity [10] [%] | solubility [11] | IC75 [12] [µM] | Activity [13] [%]
1 | COc1ccc(/C=C/C(=O)c2ccc(N)cc2)c(OC)c1 | 18 | 43 | 22 | 20 | 34 |  |  |  |  |  |  |  | 
2 | Cc1ccc(C(=O)/C=C/c2ccc(N)cc2)cc1 | 31 | 107 | 40 | 12 | 49 |  |  |  |  |  |  |  | 
3 | Nc1ccc(/C=C/C(=O)c2ccc(F)cc2)cc1 | 39 | 185 | 40 | 12 | 123 |  |  |  |  |  |  |  | 
4 | C=C(Br)C(=O)Nc1ccc(C(=O)/C=C/c2ccccc2OC)cc1 | 0.58 | 0.37 | 1.3 | 0.24 | 1.7 | 8.3 | 37 | 83.4 | 6.4 | 6.3 | Insoluble | 2.94 | 3.9
5 | COc1cc(C(=O)/C=C/c2ccc(N)cc2)cc(OC)c1OC | 2.5 | 36 | 1.9 | 1.5 | 14 |  |  |  |  |  |  |  | 
6 | Nc1ccc(/C=C/C(=O)c2ccccc2)cc1 | 34 | 146 | 36 | 10 | 88 |  |  |  |  |  |  |  | 
7 | COc1ccc(/C=C/C(=O)c2ccc(N)cc2)cc1OC | 9.3 | 35 | 7.8 | 8.6 | 25 |  |  |  |  |  |  |  | 
8 | C=C(Br)C(=O)Nc1ccc(/C=C/C(=O)c2cccc(OC)c2)cc1 | 2.3 | 2.7 | 0.7 | 0.85 | 2.1 |  |  |  |  |  |  |  | 
9 | C=C(Br)C(=O)Nc1ccc(/C=C/C(=O)c2cccc3ccccc23)cc1 | 3.1 | 2.4 | 2 | 2.1 | 1.1 |  |  |  |  |  |  |  | 
10 | Nc1ccc(/C=C/C(=O)c2ccc(I)cc2)cc1 | 16 | 110 | 58 | 7.5 | 50 |  |  |  |  |  |  |  | 
11 | COc1cccc(/C=C/C(=O)c2ccc(N)cc2)c1 | 23 | 45 | 19 | 21 | 22 |  |  |  |  |  |  |  | 
12 | COc1cc(/C=C/C(=O)c2ccc(N)cc2)cc(OC)c1 | 5.7 | 12 | 7.9 | 7.5 | 6 |  |  |  |  |  |  |  | 
13 | Nc1ccc(C(=O)/C=C/c2ccccc2)cc1 | 8.5 | 34 | 7.7 | 7.9 | 14 |  |  |  |  |  |  |  | 
14 | C=C(Br)C(=O)Nc1ccc(/C=C/C(=O)c2ccc(Cl)c(Cl)c2)cc1 | 1.7 | 3.2 | 3.2 | 1.8 | 2.1 |  |  |  |  |  |  |  | 
15 | C=C(Br)C(=O)Nc1ccc(/C=C/C(=O)c2ccc(OC)cc2)cc1 | 1.4 | 1.2 | 1.4 | 1.3 | 0.98 |  |  |  |  |  |  |  | 
16 | C=C(Br)C(=O)Nc1ccc(C(=O)/C=C/c2ccc(OC)cc2)cc1 | 1.1 | 1 | 0.31 | 0.61 | 0.9 | > 40 |  | 68.2 | 11 | 11.6 | Insoluble | 1.14 | 9.2
17 | C=C(Br)C(=O)Nc1ccc(/C=C/C(=O)c2ccc(C)cc2)cc1 | 1.8 | 2.1 | 2.1 | 1.7 | 1.9 |  |  |  |  |  |  |  | 
18 | COc1ccc(C(=O)/C=C/c2ccc(N)cc2)cc1 | 37 | 282 | 98 | 19 | 160 |  |  |  |  |  |  |  | 
19 | C=C(Br)C(=O)Nc1ccc(/C=C/C(=O)c2ccc(I)cc2)cc1 | 4 | 8.3 | 7.7 | 2.8 | 3.4 |  |  |  |  |  |  |  | 
20 | C=C(Br)C(=O)Nc1ccc(/C=C/C(=O)c2ccccc2)cc1 | 4 | 3.9 | 3.9 | 3.1 | 5 |  |  |  |  |  |  |  | 
21 | C=C(Br)C(=O)Nc1ccc(/C=C/C(=O)c2cccs2)cc1 | 0.73 | 0.52 | 0.34 | 0.55 | 0.25 | > 40 |  | 42.8 | 17 | 23.2 | Insoluble | 0.82 | 17
22 | COc1ccc(/C=C/C(=O)c2ccc(N)cc2)cc1 | 14 | 35 | 8.7 | 8.6 | 18 |  |  |  |  |  |  |  | 

Row | Structure (SMILES) | IC50 [1] [µM] | IC50 [2] [µM] | IC50 [3] [µM] | IC50 [4] [µM] | IC50 [5] [µM] | IC50 [6] [µM] | inhibition [7] [%] | Activity [8] [%] | Activity [9] [%] | Activity [10] [%] | solubility [11] | IC75 [12] [µM] | Activity [13] [%]
23 | COc1ccc(/C=C/C(=O)c2ccc(N)cc2)c(OC)c1OC | 9.7 | 29 | 8.2 | 10 | 25 |  |  |  |  |  |  |  | 
24 | Nc1ccc(/C=C/C(=O)c2ccc(Br)cc2)cc1 | 14 | 120 | 49 | 10 | 90 |  |  |  |  |  |  |  | 
25 | C=C(Br)C(=O)Nc1ccc(/C=C/C(=O)c2ccc(Cl)cc2)cc1 | 0.95 | 1.3 | 1.6 | 0.81 | 1.1 |  |  |  |  |  |  |  | 
26 | Nc1ccc(/C=C/C(=O)c2cccc3ccccc23)cc1 | 22 | 41 | 18 | 12 | 32 |  |  |  |  |  |  |  | 
27 | CCOc1ccc(C(=O)/C=C/c2ccc(N)cc2)cc1 | 15 | 55 | 41 | 11 | 21 |  |  |  |  |  |  |  | 
28 | C=C(Br)C(=O)Nc1ccc(/C=C/C(=O)c2cc(OC)c(OC)c(OC)c2)cc1 | 1.1 | 0.95 | 1.1 | 0.85 | 0.91 |  |  |  |  |  |  |  | 
29 | C=C(Br)C(=O)Nc1ccc(C(=O)/C=C/c2ccc(OC)cc2OC)cc1 | 1.1 | 1.2 | 1.1 | 1.5 | 0.52 |  |  |  |  |  |  |  | 
30 | C=C(Br)C(=O)Nc1ccc(C(=O)/C=C/c2cc(OC)c(OC)c(OC)c2)cc1 | 0.33 | 1.8 | 0.42 | 0.28 | 1.5 |  |  |  |  |  |  |  | 
31 | C=C(Br)C(=O)Nc1ccc(/C=C/C(=O)c2ccc(F)cc2)cc1 | 1.1 | 1.2 | 1.4 | 0.66 | 1.6 |  |  |  |  |  |  |  | 
32 | C=C(Br)C(=O)Nc1ccc(/C=C/C(=O)c2ccc(Br)cc2)cc1 | 0.99 | 1.1 | 1 | 0.68 | 0.62 | > 40 |  | 20.4 | 35.9 | 27.5 | Insoluble | 0.84 | 16.2
33 | COc1cccc(C(=O)/C=C/c2ccc(N)cc2)c1 | 26 | 43 | 33 | 20 | 38 |  |  |  |  |  |  |  | 
34 | COc1cc(/C=C/C(=O)c2ccc(N)cc2)cc(OC)c1OC | 2.3 | 8.8 | 6.9 | 5.6 | 7.8 |  |  |  |  |  |  |  | 
35 | C=C(Br)C(=O)Nc1ccc(C(=O)/C=C/c2ccc(OC)c(OC)c2)cc1 | 1.6 | 1.2 | 0.77 | 1.8 | 1.3 |  |  |  |  |  |  |  | 
36 | Nc1ccc(/C=C/C(=O)c2ccc(Cl)c(Cl)c2)cc1 | 15 | 33 | 31 | 13 | 26 |  |  |  |  |  |  |  | 
37 | C=C(Br)C(=O)Nc1ccc(C(=O)/C=C/c2cc(OC)cc(OC)c2)cc1 | 2.2 | 2 | 1.7 | 1.5 | 2.7 |  |  |  |  |  |  |  | 
38 | CN(C)c1ccc(/C=C/C(=O)c2ccc(N)cc2)cc1 | 20 | 96 | 28 | 9.9 | 67 |  |  |  |  |  |  |  | 
39 | Nc1ccc(/C=C/C(=O)c2ccc(Cl)cc2)cc1 | 21 | 178 | 43 | 7.8 | 111 |  |  |  |  |  |  |  | 
40 | Nc1ccc(/C=C/C(=O)c2cccs2)cc1 | 27 | 123 | 15 | 13 | 87 |  |  |  |  |  |  |  | 
41 | C=C(Br)C(=O)Nc1ccc(C(=O)/C=C/c2cccc(OC)c2OC)cc1 | 0.71 | 0.55 | 0.38 | 0.49 | 1.1 | > 40 |  | 48.4 | 22.3 | 15.2 | Insoluble | 0.64 | 14.1
42 | C=C(Br)C(=O)O |  |  |  |  | > 120 |  |  |  |  |  |  |  | 
43 | C=C(Br)C(=O)Nc1ccc(C(=O)/C=C/c2ccccc2)cc1 | 1.5 | 0.69 | 0.96 | 0.5 | 0.88 | > 40 |  | 47.6 | 23 | 16.4 | Insoluble | 2.77 | 13
44 | C=C(Br)C(=O)Nc1ccc(C(=O)/C=C/c2cccc(OC)c2)cc1 | 1.8 | 1.8 | 0.5 | 1.1 | 1.1 |  |  |  |  |  |  |  | 
